This series relates to MS2 coat protein. The series can be described thus: apparent Kd, MS2 coat protein; higher = weaker binding; RNA-MaP array. The procedure, abridged: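 Fluorescently labeled MS2 coat protein, from 1.5 nM to 3 μM, was incubated at room temperature with designed RNAs transcribed on an Illumina sequencing chip from sequenced DNA templates. Times ran from 0.8–1.5 h at the lowest concentrations to 10–20 min at the highest, in Tris-HCl pH 7.5 buffer with KCl, MgCl2, BSA, DTT, tRNA and Tween20, with or without input ligand. Each apparent Kd is the median of per-cluster binding-curve fits, and designs with fewer than 10 measured clusters were excluded.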

Setting [1] is: designed as: OFF switch for flavin mononucleotide, no ligand.
[2] abbreviates: ligand present: flavin mononucleotide, designed as: OFF switch for flavin mononucleotide.
The mark [3] stands for this setting: designed as: ON switch for flavin mononucleotide, no ligand.
Setting [4] is: ligand present: flavin mononucleotide, designed as: ON switch for flavin mononucleotide.
The mark [5] stands for this setting: designed as: OFF switch for theophylline, no ligand.
Where [6] appears, read: ligand present: theophylline, designed as: OFF switch for theophylline.

For “UGUUUGCAAAGAGGAUAUUGGCCAACUGCUGGACAAGAAGGCUUUUAACAAGAUCCUUACAUGAGGAUCACCCAUGUUAGCGUA”, the apparent Kd (in general, the concentration giving half-maximal binding under the conditions of the assay) is, setting by setting: under setting [1], 69.2 nM; under setting [2], 115 nM.

Regarding “CAGGAUCCGAAGAAGGGCAUCGGCCACAGGGCUGCAGGAUAUUCAAUUCAUGCAACAUGAGGAUCACCCAUGUAAUGGGCCGUU”, the “apparent Kd” value stood at 27.5 nM under setting [1] and 22.3 nM under setting [2].

Take “UCCCAUAUAGUAGGAUAUCUGCUACAUGAGGAUCACCCAUGUCAUAUUUUUUACCAGUCUUAGAUAGAGAAGGACUGUGGACCU”: the “apparent Kd” value worked out at 590 nM under setting [3] and 373 nM under setting [4].

Turning to “GAUCGUUGGGUAAGGAUAUAAGUUUAUUGCUUGGGUUAGAAGGUACAUGAGGAUCACCCAUGUAGGUGAGUCAC”, the “apparent Kd” value amounted to 76.2 nM under setting [1] and 61.8 nM under setting [2].

“AAUAUAGCAGGAUAUACAGAACACCAAUAGACUUCGUUUAGACAUGAGGAUCACCCAUGUAGAAGGGCUCAGAC”: the “apparent Kd” value came out at 9.85 nM under setting [1] and 9.18 nM under setting [2].

“UGGGCGGAAGGAUAUACAUGAGGAUCACCCAUGUGUCUUUUGCUGAUGGGUGCAUAGUGUAGAAGGUCCAGUGU”: the “apparent Kd” value reads like this: under setting [1], 93.7 nM; under setting [2], 38.8 nM.

Regarding “AUAUUUUUGUAAUGACAUGAGGAUCACCCAUGUAUCAAUGUAAGAAGGAGGAAAUAAACACGAUCCUAGGAUAUUAGGUGAUUA”, the “apparent Kd” value by setting is: under setting [3], 44.5 nM; under setting [4], 35.3 nM.

As to “AGUACAUCGGAGAAGGUGCAAGGUUAGCUUUCGCAAGGAUAUCCACACCCUUAGUACAGUGCUACAUGAGGAUCACCCAUGUUA”, the “apparent Kd” value is, setting by setting: under setting [1], 10.1 nM; under setting [2], 10.2 nM.

As for “GCAUAUGCAUACAUGAGGAUCACCCAUGUGGAACUAAGGGCGAAGGAUAUGUGUUAAACUACGAGACAGAAGGUCGUGAGUAGA”, the “apparent Kd” value came to 19.9 nM under setting [3] and 15.2 nM under setting [4].

As for “CGGCCACAUGAGGAUCACCCAUGUAGUUCGUCUAAAGGAUAUCCAGGUGGGUGACUCCAAGGAGAAGGUUAGGACG”, the “apparent Kd” value is, setting by setting: under setting [3], 54.7 nM; under setting [4], 39.3 nM.

“CUCGUGUGAGGAUAUUGAUCACAGGUCACGGUGCAGGAAUACAAGAAGGCACAUGAGGAUCACCCAUGUAACCG”: the “apparent Kd” value is, setting by setting: under setting [1], 15.7 nM; under setting [2], 45 nM.

On to “CCUCUCUUCCAGAAGGCUAUCCUAGCAUACGAUAGAGGAUAUGGACCACAAUACGGGUAGAGACACAUGAGGAUCACCCAUGUU”, for which the “apparent Kd” value by setting is: under setting [3], 72.4 nM; under setting [4], 185 nM.

“ACAUAGUAAGGAUAUCUCCUGUUCGAGAAAGAGAGGCAUAAAGAGAAGGUACAUGAGGAUCACCCAUGUGACGA”: the “apparent Kd” value turned out to be 7.51 nM under setting [1] and 7.26 nM under setting [2].

As for “GAUCGACAUGAGGAUCACCCAUGUGAGGAUAUACCGCGGACUCCGUCUGCAUGUUAGGGUAGAAGGCACCGAGC”, the “apparent Kd” value runs as follows: under setting [1], 14.1 nM; under setting [2], 13.1 nM.

For “GAGGCUCAUAUGUAGGAUAUUCAAGGAGCUACAUGAGGAUCACCCAUGUUCGGACGCCAAUUUUUGAAGAAGGACAAGACAGUGUU”, the “apparent Kd” value runs as follows: under setting [3], 54.6 nM; under setting [4], 16.2 nM.

For the sequence “GCGCUAUUUAUUGAUACCAGAUACAGGAAUCACAUGAGGAUCACCCAUGUGGAAUGAAGGAUCCCUUGGCAGCAAUAGUCAAAAU”, the “apparent Kd” value is 17.8 nM (designed as: ON switch for theophylline, no ligand) and 10.8 nM (ligand present: theophylline, designed as: ON switch for theophylline).

Turning to “AAAUUAACGAAGAAGGCCUGACGACAUGACUACAUGAGGAUCACCCAUGUUGCAGCACAAUAUAAGGAGGAUAUUCGACAAGCU”, the “apparent Kd” value under setting [3] amounted to 10.2 nM and the “apparent Kd” value under setting [4] turned out to be 6.86 nM.

For the sequence “UCAAAAUGAUAGAAGGAGGCAAUACUCGCACCUAACAUGAGGAUCACCCAUGUCUGCAGGUUGACCUAGGAUAUAUGCAGUGGA”, the “apparent Kd” value by setting is: under setting [3], 14.6 nM; under setting [4], 9.35 nM.

For “GCGUGACAUGAGGAUCACCCAUGUGGCCUCGGGCUAGGAUAUGCUGAUAUACUCACCACCGCAGAAGGAGCUUCAC”, the “apparent Kd” value reads like this: under setting [3], 142 nM; under setting [4], 131 nM.

Regarding “GCACCGCGAGGAUAUACUCUGGCUAUAAUACCAUAUGACAAACAUGAGGAUCACCCAUGUAGAAGGCGCGAUGU”, the “apparent Kd” value stood at 10.4 nM under setting [1] and 14.2 nM under setting [2].

Turning to “UCCGGACGUUCGGCCGCCACUAAUUUACAUGAGGAUCACCCAUGUGCCAGUGGUCCGCAGAGUAAUAGGACCGGGAACCUUGGCU”, the “apparent Kd” value reads like this: (designed as: OFF switch for tryptophan, no ligand) 25.9 nM; (ligand present: tryptophan, designed as: OFF switch for tryptophan) 29.2 nM.

In the case of “UAUAAUGAAGGAUAUACAUGAGGAUCACCCAUGUUAGACUCUCAGUCGACAGUAAUCCGUAGAAGGUCAUGCCA”, the “apparent Kd” value under setting [1] came to 12.3 nM and the “apparent Kd” value under setting [2] was 13.6 nM.

Regarding “UUGCAAUAGUAGAAGGACCACUCAAGUGUGACGGUAGGAUAUACGGUACAUGAGGAUCACCCAUGUGAGACUACAGCCCUCUCC”, the “apparent Kd” value under setting [1] was 20 nM and the “apparent Kd” value under setting [2] amounted to 21.9 nM.

Take “GCAUGCGGCAAGGAUAUCAAUGCUAUGGUCUAAUGAGAAGGUGCCACAUGAGGAUCACCCAUGUUUCCGGCGAG”: the “apparent Kd” value under setting [1] was 30.8 nM and the “apparent Kd” value under setting [2] is 123 nM.

Turning to “GCAAGGGUGCGAGGAUAUAUUAGAGUCUCUGGAAUAGAAGGCGCAAACAGUGUACAUGAGGAUCACCCAUGUGUAUAUACUGCU”, the “apparent Kd” value was determined as 11 nM under setting [1] and 10.2 nM under setting [2].

For “UUUUACGCAAGUAAUUCCCGGGAACCGGAUACCAGCUCCUCCAACAGCCCUUGGCAGCCGACCACAUGAGGAUCACCCAUGUUUC”, the “apparent Kd” value under setting [5] worked out at 11.7 nM and the “apparent Kd” value under setting [6] amounted to 19.3 nM.

Consider “CAAUGCGGUUAGGAUACCAGCGACACACACUUCUCACAACACAUGAGGAUCACCCAUGUCCGCCCUUGGCAGCCUUGACUAAGGU”, for which the “apparent Kd” value was 30.1 nM under setting [5] and 146 nM under setting [6].

As for “GUAUUACGGACGGCCGCCACUGUGGGACAUGAGGAUCACCCAUGUGGCGCUACUUACAAGUGCGACAGGACCGGGUCAUGGUUUG”, the “apparent Kd” value (designed as: ON switch for tryptophan, no ligand) came to 811 nM and the “apparent Kd” value (ligand present: tryptophan, designed as: ON switch for tryptophan) came out at 301 nM.

On to “ACGAUGAUAGAAGGAUAUAGGCCGAACAUGAGGGACAUGAGGAUCACCCAUGUGACAGUCGGACCCUAGAAGGUCUCGAUACUC”, for which the “apparent Kd” value runs as follows: under setting [1], 21.2 nM; under setting [2], 15.1 nM.

Take “GAACUUCGAGUCAGGAUAUGUACAUCAAAACCAAAACAGAAGGGACAUGAGGAUCACCCAUGUGAGCUAGGAUU”: the “apparent Kd” value reads like this: under setting [1], 14.3 nM; under setting [2], 14.4 nM.

For “AGGUAGCGAGACUUACAUGAGGAUCACCCAUGUACCACGCGGAAGGAUAUAACGGCAGGCUUUGCUUAGAAGGUCCGCGGUACU”, the “apparent Kd” value is, setting by setting: under setting [1], 26.9 nM; under setting [2], 20.4 nM.

For the sequence “GUCAUUCAAGUGAGGAUAUCUGCGAUGCCGAAAGGAGAGAAGGCACAUGAGGAUCACCCAUGUGGUGUUUAUAU”, the “apparent Kd” value under setting [1] stood at 34.5 nM and the “apparent Kd” value under setting [2] was determined as 57.4 nM.

“CAAGAAUGACGUACAGAUAACAAUAACGAUACCAGUACAUCAUUAUACCCUUGGCAGCGUUUCACAUGAGGAUCACCCAUGUACA”: the “apparent Kd” value under setting [5] was 17.4 nM and the “apparent Kd” value under setting [6] came to 18.4 nM.

As for “CUUGUGUGAGGAUAUUAGACACAAUCCGACAGCGGGAUAGUUAAGAAGGCACAUGAGGAUCACCCAUGUUGAGU”, the “apparent Kd” value under setting [1] came to 44.2 nM and the “apparent Kd” value under setting [2] was determined as 81.2 nM.

“UAGCGUUCCUCAGGAUAUCCUUAAGUGGACAUGAGGAUCACCCAUGUGUGAUUCUGGGUGUUAUGGGAGAAGGGAGGGUGAUGA”: the “apparent Kd” value is, setting by setting: under setting [1], 300 nM; under setting [2], 47.5 nM.

With “UCAUAUUAAGGCGAGGAUAUACACGAUCCCACAUGAGGAUCACCCAUGUUUUGAUCAUGCCCUGUGUAGAAGGCGCACCUACGGGA”, the “apparent Kd” value runs as follows: under setting [3], 78.9 nM; under setting [4], 49.5 nM.

The values are drawn from the EternaBench riboswitch data.
